# KCNK9 block: blocks the human KCNK9 two-pore domain potassium channel; 310,000 compounds, 1.2% hits; AID 488922; HEK293 KCNK9, FluxOR thallium flux fluorescence; active compounds read low; B-score at 10 µM;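 active = ratio B-score over 3 SD below the library mean, with starting fluorescence within 5 SD of its mean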;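 also: negative B-score means less thallium flux so channel inhibition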
# Target sequence (Q9NPC2 whole entry, looked up, the tested form may be a part): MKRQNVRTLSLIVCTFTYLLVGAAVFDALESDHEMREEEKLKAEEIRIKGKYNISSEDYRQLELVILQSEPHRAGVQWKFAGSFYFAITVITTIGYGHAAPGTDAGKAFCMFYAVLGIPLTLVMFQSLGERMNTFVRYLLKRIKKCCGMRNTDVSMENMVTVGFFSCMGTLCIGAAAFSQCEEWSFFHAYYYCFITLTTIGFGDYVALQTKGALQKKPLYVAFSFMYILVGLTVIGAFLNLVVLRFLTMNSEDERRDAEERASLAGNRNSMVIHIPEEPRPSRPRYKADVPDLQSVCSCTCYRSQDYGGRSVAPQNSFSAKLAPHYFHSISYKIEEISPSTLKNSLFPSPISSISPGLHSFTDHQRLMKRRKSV
# KCNK3 block: human KCNK3 channel inhibition, primary screen; 340,000 compounds, 0.84% hits; B-score at 10 µM; CHO-KCNK3 thallium flux, FluxOR fluorescence; active compounds read low; O14649; AID 602410;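 active = B-score under library mean minus 4 SD, starting fluorescence ratio at most library mean plus 5 SD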;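 also: more negative B-score means stronger inhibition of thallium flux through KCNK3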
# KCNQ1 block: inhibitors of human KCNQ1 potassium channel | P51787 | CHO-K1 KCNQ1, FluxOR thallium flux fluorescence; active compounds read high | B-score at 10 µM | 310,000 compounds, 1.3% hits;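 active = compounds whose thallium flux B-score, printed positive for inhibition, exceeds three library SD while starting fluorescence stays within three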;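 also: channel opened by potassium depolarization with thallium stimulus after 20 min compound exposure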
# Kir21 block: Kir2.1 (mouse) channel inhibition | P35561 | HEK293-Kir2.1, FluxOR thallium flux fluorescence; active compounds read low | B-score at 10 µM | 310,000 compounds, 0.85% hits;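 active = fluorescence ratio B-score at or below minus 3 SD of library scores, with starting-brightness B-score within 2 SD, cut at about -4.2 in these data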;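 also: channel flux triggered by added potassium and thallium sulfate stimulus; B-score of peak minus minimum fluorescence over baseline after thallium stimulus; more negative B-score means stronger Kir2.1 block with less thallium influx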
# hERG protect: hERG (human) protection from proarrhythmic block | AID 1511 | Q12809 | CHO-hERG, FluxOR thallium flux, dofetilide IC70 present | 310,000 compounds, 0.51% hits | activation (rescue from dofetilide block), less the hit threshold, % at 10 µM;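 active = activation above the mean of controls blocked by dofetilide plus 5 SD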;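 also: thallium influx through hERG after potassium depolarization seen as dye fluorescence rise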
# KCNQ1 act: potentiates or activates the human KCNQ1 potassium channel | P51787 | CHO-K1 KCNQ1, thallium flux FluxOR fluorescence; active compounds read high | B-score at 10 µM | 310,000 compounds, 0.35% hits | AID 2648;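 active = fluorescence ratio B-score, a plate-corrected score, at least three library SD, with initial intensity B-score within 5 SD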
#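 Medium – assay buffer, equal DMSO in all wells · Material – CHO-K1 cell line with stable KCNQ1 potassium channel expression · Signal – kinetic FluxOR thallium fluorescence, 10-s 1-Hz baseline, 110-s post-stimulus read · Compound – single concentration per compound, DMSO matched to controls · Schedule – 37 °C overnight plating, 90-min dark dye load, 20-min compound pretreatment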
# Active calls of the source: *; i = inactive; · = no result shown. Hits are enriched below; roughly 3.7% of the tested compounds scored in any of these assays.
SMILES,KCNK9 block,KCNK3 block,KCNQ1 block,Kir21 block,hERG protect,KCNQ1 act
CC(NC(=O)c1cc(S(=O)(=O)N(C)C)ccc1Cl)c1ccc(-n2ccnc2)cc1 (stereo unspecified),i,i,i,-0.37,-9,i
O=C(N/C(=C\c1cccc([N+](=O)[O-])c1)C(=O)N1CCOCC1)c1ccc([N+](=O)[O-])cc1,i,i,i,0.8,-10,i
CC(C)OCCCNC(=O)c1ccc(NC(=O)C2CCCO2)cc1 (stereo unspecified),i,i,i,0.04,-12,i
COc1cc(OC)cc(C(=O)NC(=S)NNC(=O)[C@H]2C[C@@H]2c2ccccc2)c1,i,i,i,0.93,-18,15*
N#CC1=C(N)SC(N)=C(C#N)C1CCC1CCCCC1,i,·,9*,-5.2,-30,i
CCOC(=O)c1c(C)[nH]c(C)c1S(=O)(=O)N1CCN(c2cccc(C)c2)C(C)C1 (stereo unspecified),i,i,i,0.06,-11,i
CC1CN(C(=O)c2ccccc2NS(=O)(=O)c2ccc(Cl)cc2)CC(C)O1 (stereo unspecified),·,i,·,·,·,·
CCN(CC(=O)Nc1cc(Cl)ccc1C)c1ncnc2sc(C)c(C)c12,-6.6*,i,i,0.01,-11,i
N/C(=N\OC(=O)CC(c1ccccc1)c1ccccc1)c1cccnc1,i,i,i,-0.47,4.6*,i
S=C(Nc1ccccc1Cl)NC1CCN(Cc2ccccc2)CC1,i,i,i,-6.7*,-11,i
COc1cc(CNC2CCCC2)cc(OC)c1OC,i,i,i,2.1,1,i
COc1ccc(S(=O)(=O)N2CCCCC2)cc1NS(=O)(=O)c1ccc(CNC(C)=O)cc1,·,i,·,·,·,·
O=C(O)CCC(=O)N1CCN(c2cccc(Cl)c2)CC1,i,i,i,0.81,-10,i
Cc1cc(=O)oc2cc(OC(C(=O)O)c3ccccc3)ccc12 (stereo unspecified),i,i,i,-0.63,6.7*,i
COc1ccc(Cl)cc1S(=O)(=O)N1CCN=C1C,i,i,i,-0.56,-6,i
CCCCn1nc(C(=O)N[C@@H](CCSC)c2nc3ccccc3[nH]2)c2ccccc2c1=O,-7.5*,i,i,-0.74,-4,i
O=C1ON=C(c2ccccc2)/C1=C/c1ccco1,i,i,7*,-0.46,-24,i
CCOc1ccc(NC(=O)C2CCCN(S(C)(=O)=O)C2)cc1 (stereo unspecified),i,i,i,0.94,-5,i
COCCNCCCCOc1ccccc1-c1ccccc1,i,i,i,-6.3*,-2,i
O=C(O)Cc1cc(I)c(Oc2ccc(O)c(I)c2)c(I)c1,i,·,i,-2.5,9.9*,i
CCCCN(C)CC(O)Cn1cc(/C=C/C(=O)c2cccs2)c2ccccc21 (stereo unspecified),i,i,8*,-7,-32,i

# Source: PubChem BioAssay (Johns Hopkins Ion Channel Center)
